# Results from ChEMBL document CHEMBL1135916, “Design, synthesis, and structure-activity relationship of pyridyl imidazolidinones: a novel class of potent and selective human enterovirus 71 inhibitors” (J Med Chem, 2002).
# Tested on: not listed separately
# Experiment: selectivity index of the compound
# Format: functional
# Conditions: not given
row,SMILES,Selectivity index
1,O=C1N(CCCCCCOc2ccc(-c3cccs3)cc2)CCN1c1ccncc1,200

# Tested on: Enterovirus
# Experiment: Inhibition concentration against human rhinovirus 2
# Format: functional, organism-based
# Conditions: not given
# Outline: (§1)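 Plaque reduction on Vero cell monolayers infected to give about 50-100 plaques per monolayer in virus control; test compound diluted into agar-medium overlay; 96 h at 35 °C, crystal violet staining, plaques counted. […] Triplicate well means, at least two experiments.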
row,SMILES,IC50
1,O=C1N(CCCCCCOc2ccc(C(F)(F)F)cc2)CCN1c1ccncc1,> 25 µM
2,O=C1N(CCCCCCOc2ccc(Br)cc2)CCN1c1ccncc1,> 25 µM

# Tested on: Coxsackievirus
# Experiment: Inhibition concentration against coxsackie virus A24
# Format: functional, organism-based
# Conditions: not given
# Outline: as §1
row,SMILES,IC50
1,O=C1N(CCCCCCOc2ccc(C(F)(F)F)cc2)CCN1c1ccncc1,0.47 µM
2,O=C1N(CCCCCCOc2ccc(Br)cc2)CCN1c1ccncc1,0.55 µM

# Tested on: not listed separately
# Experiment: Selectivity index (RD/EV71) of the compound
# Format: functional
# Conditions: not given
row,SMILES,Selectivity index
1,O=C1N(CCCCCCOc2ccc(C(F)(F)F)cc2)CCN1c1ccncc1,> 43
2,O=C1N(CCCCCCOc2ccc(-c3cccs3)cc2)CCN1c1ccncc1,> 83
3,O=C1N(CCCCCCOc2ccc(Br)cc2)CCN1c1ccncc1,> 71

# Tested on: Coxsackievirus
# Experiment: Inhibition concentration against coxsackie virus A16
# Format: functional, organism-based
# Conditions: not given
# Outline: as §1
row,SMILES,IC50
1,O=C1N(CCCCCCOc2ccc(C(F)(F)F)cc2)CCN1c1ccncc1,> 25 µM
2,O=C1N(CCCCCCOc2ccc(Br)cc2)CCN1c1ccncc1,> 25 µM

# Tested on: Coxsackievirus
# Experiment: Inhibition concentration against coxsackie virus B2
# Format: functional, organism-based
# Conditions: not given
# Outline: as §1
row,SMILES,IC50
1,O=C1N(CCCCCCOc2ccc(C(F)(F)F)cc2)CCN1c1ccncc1,> 25 µM
2,O=C1N(CCCCCCOc2ccc(Br)cc2)CCN1c1ccncc1,> 25 µM

# Tested on: not listed separately
# Experiment: (§2) Cytotoxicity against human rhabdomyosarcoma (RD) cells
# Format: functional
# Conditions: not given
# Outline: (§3)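 Test compound at various concentrations added to D551 (human normal skin fibroblast), WI38 (human normal lung fibroblast) or RD cells; incubated 96 h at 37 °C; cells harvested and viable cells counted by trypan blue staining. Triplicate, at least twice.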
row,SMILES,CC50
1,O=C1N(CCCCCCOc2ccc(-c3cccs3)cc2)CCN1c1ccncc1,> 25 µM

# Tested on: Enterovirus A71
# Experiment: Inhibition concentration against EV-71
# Format: functional, organism-based
# Conditions: Enterovirus A
row,SMILES,IC50
1,O=C1N(CCCCCCOc2ccc(C(F)(F)F)cc2)CCN1c1ccncc1,0.58 µM
2,O=C1N(CCCCCCOc2ccc(-c3cccs3)cc2)CCN1c1ccncc1,0.3 µM
3,O=C1N(CCCCCCOc2ccc(Br)cc2)CCN1c1ccncc1,0.35 µM

# Tested on: Enterovirus
# Experiment: Inhibition concentration against EV-71 (1743) genotype B
# Format: functional, organism-based
# Conditions: not given
# Outline: as §1
row,SMILES,IC50
1,O=C1N(CCCCCCOc2ccc(C(F)(F)F)cc2)CCN1c1ccncc1,0.75 µM
2,O=C1N(CCCCCCOc2ccc(Br)cc2)CCN1c1ccncc1,0.6 µM

# Tested on: Coxsackievirus
# Experiment: Inhibition concentration against coxsackie virus B5
# Format: functional, organism-based
# Conditions: not given
# Outline: as §1
row,SMILES,IC50
1,O=C1N(CCCCCCOc2ccc(C(F)(F)F)cc2)CCN1c1ccncc1,> 25 µM
2,O=C1N(CCCCCCOc2ccc(Br)cc2)CCN1c1ccncc1,> 25 µM

# Tested on: Enterovirus
# Experiment: Inhibition concentration against EV-71 (2231) genotype C
# Format: functional, organism-based
# Conditions: not given
# Outline: as §1
row,SMILES,IC50
1,O=C1N(CCCCCCOc2ccc(C(F)(F)F)cc2)CCN1c1ccncc1,1.35 µM
2,O=C1N(CCCCCCOc2ccc(Br)cc2)CCN1c1ccncc1,1.15 µM

# Tested on: Coxsackievirus
# Experiment: Inhibition concentration against coxsackie virus A9
# Format: functional, organism-based
# Conditions: not given
# Outline: as §1
row,SMILES,IC50
1,O=C1N(CCCCCCOc2ccc(C(F)(F)F)cc2)CCN1c1ccncc1,1.44 µM
2,O=C1N(CCCCCCOc2ccc(Br)cc2)CCN1c1ccncc1,0.77 µM

# Tested on: Coxsackievirus
# Experiment: Inhibition concentration against coxsackie virus B3
# Format: functional, organism-based
# Conditions: not given
# Outline: as §1
row,SMILES,IC50
1,O=C1N(CCCCCCOc2ccc(C(F)(F)F)cc2)CCN1c1ccncc1,> 25 µM
2,O=C1N(CCCCCCOc2ccc(Br)cc2)CCN1c1ccncc1,> 25 µM

# Tested on: Human alphaherpesvirus 2
# Experiment: Inhibition concentration against herpes simplex virus
# Format: functional, organism-based
# Conditions: not given
# Outline: as §1
row,SMILES,IC50
1,O=C1N(CCCCCCOc2ccc(C(F)(F)F)cc2)CCN1c1ccncc1,> 25 µM
2,O=C1N(CCCCCCOc2ccc(Br)cc2)CCN1c1ccncc1,> 25 µM

# Tested on: Enterovirus
# Experiment: Inhibition concentration against EV-71 (BrCR) genotype A
# Format: functional, organism-based
# Conditions: not given
# Outline: as §1
row,SMILES,IC50
1,O=C1N(CCCCCCOc2ccc(C(F)(F)F)cc2)CCN1c1ccncc1,1.37 µM
2,O=C1N(CCCCCCOc2ccc(Br)cc2)CCN1c1ccncc1,1.26 µM

# Tested on: not listed separately
# Experiment: Selectivity index (W138/EV71) of the compound
# Format: functional
# Conditions: not given
row,SMILES,Selectivity index
1,O=C1N(CCCCCCOc2ccc(C(F)(F)F)cc2)CCN1c1ccncc1,71
2,O=C1N(CCCCCCOc2ccc(Br)cc2)CCN1c1ccncc1,161

# Tested on: not listed separately
# Experiment: Selectivity index (D551/EV71) of the compound
# Format: functional
# Conditions: not given
row,SMILES,Selectivity index
1,O=C1N(CCCCCCOc2ccc(C(F)(F)F)cc2)CCN1c1ccncc1,108
2,O=C1N(CCCCCCOc2ccc(-c3cccs3)cc2)CCN1c1ccncc1,153
3,O=C1N(CCCCCCOc2ccc(Br)cc2)CCN1c1ccncc1,148

# Tested on: Coxsackievirus
# Experiment: Inhibition concentration against coxsackie virus A10
# Format: functional, organism-based
# Conditions: not given
# Outline: as §1
row,SMILES,IC50
1,O=C1N(CCCCCCOc2ccc(C(F)(F)F)cc2)CCN1c1ccncc1,15.7 µM
2,O=C1N(CCCCCCOc2ccc(Br)cc2)CCN1c1ccncc1,5.88 µM

# Tested on: Enterovirus
# Experiment: Inhibition concentration against EV-71 (2086) genotype C
# Format: functional, organism-based
# Conditions: not given
# Outline: as §1
row,SMILES,IC50
1,O=C1N(CCCCCCOc2ccc(C(F)(F)F)cc2)CCN1c1ccncc1,0.51 µM
2,O=C1N(CCCCCCOc2ccc(Br)cc2)CCN1c1ccncc1,0.31 µM

# Tested on: Enterovirus
# Experiment: Inhibition concentration against echovirus 9
# Format: functional, organism-based
# Conditions: not given
# Outline: as §1
row,SMILES,IC50
1,O=C1N(CCCCCCOc2ccc(C(F)(F)F)cc2)CCN1c1ccncc1,2.61 µM
2,O=C1N(CCCCCCOc2ccc(Br)cc2)CCN1c1ccncc1,2.82 µM

# Tested on: Enterovirus
# Experiment: Inhibition concentration against echovirus 29
# Format: functional, organism-based
# Conditions: not given
# Outline: as §1
row,SMILES,IC50
1,O=C1N(CCCCCCOc2ccc(C(F)(F)F)cc2)CCN1c1ccncc1,> 25 µM
2,O=C1N(CCCCCCOc2ccc(Br)cc2)CCN1c1ccncc1,> 25 µM

# Tested on: Coxsackievirus
# Experiment: Inhibition concentration against coxsackie virus B1
# Format: functional, organism-based
# Conditions: not given
# Outline: as §1
row,SMILES,IC50
1,O=C1N(CCCCCCOc2ccc(C(F)(F)F)cc2)CCN1c1ccncc1,5.6 µM
2,O=C1N(CCCCCCOc2ccc(Br)cc2)CCN1c1ccncc1,5.1 µM

# Tested on: not listed separately
# Experiment: Cytotoxicity against human normal skin fibroblast (W138) cells
# Format: cell-based
# Conditions: W138 normal skin fibroblast cells
# Outline: as §3
row,SMILES,CC50
1,O=C1N(CCCCCCOc2ccc(C(F)(F)F)cc2)CCN1c1ccncc1,36 µM
2,O=C1N(CCCCCCOc2ccc(-c3cccs3)cc2)CCN1c1ccncc1,60 µM
3,O=C1N(CCCCCCOc2ccc(Br)cc2)CCN1c1ccncc1,50 µM

# Tested on: unidentified influenza virus
# Experiment: Inhibition concentration against influenza A (WSN)
# Format: functional, organism-based
# Conditions: not given
# Outline: (§4)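 Plaque reduction assay on Vero cell monolayers. Virus was added at a dose giving about 50-100 plaques per monolayer in virus controls. Compound was diluted into the agar-medium overlay, tested up to 25 µM. Plates were incubated 96 h at 35 °C, stained with crystal violet, and plaques counted.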
row,SMILES,IC50
1,O=C1N(CCCCCCOc2ccc(C(F)(F)F)cc2)CCN1c1ccncc1,> 25 µM
2,O=C1N(CCCCCCOc2ccc(Br)cc2)CCN1c1ccncc1,> 25 µM

# Tested on: unidentified influenza virus
# Experiment: Inhibition concentration against influenza B […]
# Format: functional, organism-based
# Conditions: not given
# Outline: as §4
row,SMILES,IC50
1,O=C1N(CCCCCCOc2ccc(C(F)(F)F)cc2)CCN1c1ccncc1,> 25 µM
2,O=C1N(CCCCCCOc2ccc(Br)cc2)CCN1c1ccncc1,> 25 µM

# Tested on: not listed separately
# Experiment: as §2
# Format: functional
# Conditions: Homo sapiens, RD
row,SMILES,CC50
1,O=C1N(CCCCCCOc2ccc(C(F)(F)F)cc2)CCN1c1ccncc1,> 25 µM
2,O=C1N(CCCCCCOc2ccc(Br)cc2)CCN1c1ccncc1,> 25 µM

# Tested on: Coxsackievirus
# Experiment: Inhibition concentration against coxsackie virus B6
# Format: functional, organism-based
# Conditions: not given
# Outline: as §1
row,SMILES,IC50
1,O=C1N(CCCCCCOc2ccc(C(F)(F)F)cc2)CCN1c1ccncc1,> 25 µM
2,O=C1N(CCCCCCOc2ccc(Br)cc2)CCN1c1ccncc1,> 25 µM

# Tested on: Coxsackievirus
# Experiment: Inhibition concentration against coxsackie virus B4
# Format: functional, organism-based
# Conditions: not given
# Outline: as §1
row,SMILES,IC50
1,O=C1N(CCCCCCOc2ccc(C(F)(F)F)cc2)CCN1c1ccncc1,> 25 µM
2,O=C1N(CCCCCCOc2ccc(Br)cc2)CCN1c1ccncc1,> 25 µM

# Tested on: Enterovirus
# Experiment: Inhibition concentration against human rhinovirus 14
# Format: functional, organism-based
# Conditions: not given
# Outline: as §1
row,SMILES,IC50
1,O=C1N(CCCCCCOc2ccc(C(F)(F)F)cc2)CCN1c1ccncc1,> 12.5 µM
2,O=C1N(CCCCCCOc2ccc(Br)cc2)CCN1c1ccncc1,11.6 µM

# Tested on: Enterovirus
# Experiment: Inhibition Concentration against enterovirus 68
# Format: functional, organism-based
# Conditions: not given
# Outline: as §1
row,SMILES,IC50
1,O=C1N(CCCCCCOc2ccc(C(F)(F)F)cc2)CCN1c1ccncc1,4.67 µM
2,O=C1N(CCCCCCOc2ccc(Br)cc2)CCN1c1ccncc1,2.13 µM

# Tested on: not listed separately
# Experiment: Cytotoxicity against human normal skin fibroblast (D551) cells
# Format: cell-based
# Conditions: D551 normal skin fibroblast cells
# Outline: as §3
row,SMILES,CC50
1,O=C1N(CCCCCCOc2ccc(C(F)(F)F)cc2)CCN1c1ccncc1,55 µM
2,O=C1N(CCCCCCOc2ccc(-c3cccs3)cc2)CCN1c1ccncc1,46 µM
3,O=C1N(CCCCCCOc2ccc(Br)cc2)CCN1c1ccncc1,46 µM
